The values below come from ChEMBL document CHEMBL2010791, “3-Phenyl-5-isothiazole carboxamides with potent mGluR1 antagonist activity” (Bioorg Med Chem Lett, 2012).

The structures appear in SMILES notation. Active and inactive are the calls of the source. No cut-off for these calls is given here.

Series [1] has as its target Metabotropic glutamate receptor 1 (Homo sapiens, UniProt Q13255). Put plainly: Allosteric antagonist activity at human recombinant mGluR1 expressed in AV12 cells assessed as intracellular calcium concentration using Fluo-3 dye by FLIPR assay. It counts as functional, cell-based. The method, boiled down: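 Intracellular calcium read with Fluo-3 on a 96-channel FLIPR; peak fluorescence to glutamate at its EC90 with and without compound. Inhibition expressed as percent of assay window (EC90 glutamate response minus buffer); IC50 from 4-parameter logistic fit.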
For orientation: A change in cytosolic calcium serves as a functional read-out for many receptors and channels.

Series [2] has as its target Metabotropic glutamate receptor 5 (Homo sapiens, UniProt P41594). The series is described as follows: Antagonist activity at human mGluR5. It counts as functional.
The target in series [3] is Metabotropic glutamate receptor 3 (Homo sapiens) (UniProt Q14832). Put plainly: Antagonist activity at mGluR3. In kind it is functional.
Sequence of Metabotropic glutamate receptor 3 (Homo sapiens) (Q14832 23-879 limits assumed): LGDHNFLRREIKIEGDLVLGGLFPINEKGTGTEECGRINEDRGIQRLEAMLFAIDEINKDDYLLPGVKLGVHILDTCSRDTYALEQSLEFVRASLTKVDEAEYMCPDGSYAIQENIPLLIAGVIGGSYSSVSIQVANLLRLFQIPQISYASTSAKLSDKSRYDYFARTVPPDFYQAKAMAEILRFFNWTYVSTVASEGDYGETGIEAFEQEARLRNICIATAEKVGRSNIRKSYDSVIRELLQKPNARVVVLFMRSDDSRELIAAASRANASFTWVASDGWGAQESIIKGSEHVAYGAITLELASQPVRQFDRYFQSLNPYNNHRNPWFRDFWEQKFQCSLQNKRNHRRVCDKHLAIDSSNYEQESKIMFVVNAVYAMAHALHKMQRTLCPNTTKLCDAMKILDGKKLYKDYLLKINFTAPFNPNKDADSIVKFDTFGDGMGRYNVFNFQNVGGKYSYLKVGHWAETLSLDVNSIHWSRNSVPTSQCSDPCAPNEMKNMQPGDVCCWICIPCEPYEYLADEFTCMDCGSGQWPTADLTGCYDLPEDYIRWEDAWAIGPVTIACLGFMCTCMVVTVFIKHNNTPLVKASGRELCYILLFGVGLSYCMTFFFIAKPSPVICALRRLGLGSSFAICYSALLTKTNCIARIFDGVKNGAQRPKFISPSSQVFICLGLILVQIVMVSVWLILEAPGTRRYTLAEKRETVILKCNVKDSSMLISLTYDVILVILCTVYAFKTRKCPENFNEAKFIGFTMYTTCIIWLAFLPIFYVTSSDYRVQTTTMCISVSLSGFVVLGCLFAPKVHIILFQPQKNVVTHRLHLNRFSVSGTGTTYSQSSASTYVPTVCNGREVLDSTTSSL
For series [4], the target named is Metabotropic glutamate receptor 7 (Homo sapiens) (UniProt Q14831). Put plainly: Antagonist activity at mGluR7. It counts as functional.
Sequence of Metabotropic glutamate receptor 7 (Homo sapiens) (Q14831 whole entry): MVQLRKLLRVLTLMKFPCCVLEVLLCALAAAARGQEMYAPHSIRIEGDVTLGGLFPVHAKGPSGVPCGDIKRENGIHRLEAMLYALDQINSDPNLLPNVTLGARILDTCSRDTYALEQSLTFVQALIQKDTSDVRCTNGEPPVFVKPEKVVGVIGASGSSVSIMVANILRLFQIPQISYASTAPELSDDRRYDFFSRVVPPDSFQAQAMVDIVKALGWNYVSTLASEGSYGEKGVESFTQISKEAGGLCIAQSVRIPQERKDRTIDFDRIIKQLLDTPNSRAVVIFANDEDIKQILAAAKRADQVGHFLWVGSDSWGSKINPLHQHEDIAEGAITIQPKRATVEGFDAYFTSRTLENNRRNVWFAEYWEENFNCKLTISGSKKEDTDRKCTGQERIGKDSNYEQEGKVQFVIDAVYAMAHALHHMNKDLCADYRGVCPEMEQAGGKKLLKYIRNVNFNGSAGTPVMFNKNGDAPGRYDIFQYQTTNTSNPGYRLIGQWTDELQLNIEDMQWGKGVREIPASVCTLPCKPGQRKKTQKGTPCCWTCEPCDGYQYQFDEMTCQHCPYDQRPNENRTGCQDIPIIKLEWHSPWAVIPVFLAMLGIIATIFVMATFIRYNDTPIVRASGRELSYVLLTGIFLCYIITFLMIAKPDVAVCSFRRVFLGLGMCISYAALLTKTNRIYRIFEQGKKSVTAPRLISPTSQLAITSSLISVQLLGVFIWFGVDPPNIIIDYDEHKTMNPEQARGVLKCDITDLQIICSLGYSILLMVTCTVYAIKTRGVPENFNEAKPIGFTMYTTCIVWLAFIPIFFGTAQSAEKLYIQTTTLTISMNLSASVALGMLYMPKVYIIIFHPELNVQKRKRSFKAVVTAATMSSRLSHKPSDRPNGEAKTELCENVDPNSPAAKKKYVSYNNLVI
For series [5], the system named is Rattus norvegicus. Put plainly: Analgesic activity in fasted Harlan Sprague-Dawley rat assessed as inhibition of formalin-induced paw-licking behaviour in late phase at 3 to 60 mg/kg, po administered 1 hr before formalin challenge measured after 11 to 40 mins. In kind it is functional, organism-based. The method, boiled down: (§1)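 Fasted male Sprague Dawley rats dosed orally (1, 3, 10, 30, 60 mg/kg, n = 8 per group) 1 h before intraplantar injection of 50 µl 5% formalin into right hindpaw. Paw-licking events counted 0–5 min (early) and 11–40 min (late); compared with vehicle, p<0.05.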

The target of series [6] is Metabotropic glutamate receptor 4 (Homo sapiens) (UniProt Q14833). The series is described as follows: Antagonist activity at mGluR4. In kind it is functional.
Series [7] relates to Rattus norvegicus. The series is described as follows: Analgesic activity in po dosed fasted Harlan Sprague-Dawley rat assessed as inhibition of formalin-induced paw-licking behaviour in late phase administered 1 hr before formalin challenge measured after 11 to 40 mins. In kind it is functional. The method, boiled down:
as §1

The target in series [8] is Metabotropic glutamate receptor 8 (Homo sapiens) (UniProt O00222). The series is described as follows: Antagonist activity at mGluR8. It counts as functional.
Sequence of Metabotropic glutamate receptor 8 (Homo sapiens) (O00222 whole entry): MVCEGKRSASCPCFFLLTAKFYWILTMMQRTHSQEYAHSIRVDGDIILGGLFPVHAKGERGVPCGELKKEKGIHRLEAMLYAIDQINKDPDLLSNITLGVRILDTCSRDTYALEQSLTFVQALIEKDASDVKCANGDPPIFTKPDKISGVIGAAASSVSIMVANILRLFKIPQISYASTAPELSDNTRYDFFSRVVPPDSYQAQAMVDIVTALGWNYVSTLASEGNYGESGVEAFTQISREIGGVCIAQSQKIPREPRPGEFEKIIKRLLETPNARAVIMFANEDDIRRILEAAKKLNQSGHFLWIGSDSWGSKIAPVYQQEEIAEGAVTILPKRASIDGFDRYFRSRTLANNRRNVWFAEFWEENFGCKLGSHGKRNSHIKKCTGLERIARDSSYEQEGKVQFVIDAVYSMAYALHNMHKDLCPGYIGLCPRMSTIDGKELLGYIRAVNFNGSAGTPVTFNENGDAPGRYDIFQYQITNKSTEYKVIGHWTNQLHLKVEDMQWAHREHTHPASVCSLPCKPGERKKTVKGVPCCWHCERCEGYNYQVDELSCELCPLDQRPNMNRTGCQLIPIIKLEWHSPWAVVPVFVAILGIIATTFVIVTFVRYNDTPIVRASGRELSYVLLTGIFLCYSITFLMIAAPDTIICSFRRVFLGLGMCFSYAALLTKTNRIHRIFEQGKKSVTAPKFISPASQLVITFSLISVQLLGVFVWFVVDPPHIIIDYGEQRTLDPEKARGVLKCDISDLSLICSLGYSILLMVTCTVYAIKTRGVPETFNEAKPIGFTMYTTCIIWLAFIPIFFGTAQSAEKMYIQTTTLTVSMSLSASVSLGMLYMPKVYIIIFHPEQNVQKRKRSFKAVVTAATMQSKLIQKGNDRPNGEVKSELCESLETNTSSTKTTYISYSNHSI
Series [9] is described as follows: Clearance in Sprague-Dawley rat at 3 mg/kg, iv and at 10 mg/kg, po. It counts as ADME, organism-based. Particulars: in vivo. The method, boiled down:
(§2)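 Sprague Dawley rats dosed 3 mg/kg IV (solution in 25 mmol/L phosphate buffer pH 3 with 5% solutol HS15 and 5% pharmasolve) and 10 mg/kg orally (suspension in 1% methylcellulose A400 plus 0.1% antifoam); plasma levels measured over 24 h to derive PK parameters.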

The nature of series [10]: AUC (0 to 24 hrs) in Sprague-Dawley rat at 10 mg/kg, po. In kind it is ADME, organism-based. On the set-up: time < 24 hr, dose 10 mg/kg, route oral. As to conditions: plasma. The method, boiled down:
as §2

For series [11], the target named is Metabotropic glutamate receptor 1 (Rattus norvegicus, UniProt P23385). Put plainly: Antagonist activity at rat mGluR1. It counts as functional.
Series [12] can be described thus: Oral bioavailability in Sprague-Dawley rat at 10 mg/kg. It counts as ADME, organism-based. Particulars: in vivo. The method, boiled down:
as §2

The nature of series [13]: Elimination half life in Sprague-Dawley rat at 3 mg/kg, iv. In kind it is ADME, organism-based. On the set-up: dose 3 mg/kg, route intravenous. Particulars: in vivo, read-out: beta t1/2 (converted). The essentials: as §2
The test system of series [14] is Rattus norvegicus. Put plainly: Toxicity in fasted Sprague-Dawley rat assessed as deffects in motor impairment at 60 mg/kg, po measured up to 4 hrs by rotorod test. In kind it is organism-based. On the set-up: dose 60 mg/kg, route oral. Particulars: in vivo. The method, boiled down:
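Fasted male Sprague Dawley rats given 60 mg/kg orally or vehicle (n = 8 per group); time on rotorod recorded at 1, 2, 3 and 4 h post-dose after training to 40 s baseline.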

A short description of series [15]: Elimination half life in Sprague-Dawley rat at 10 mg/kg, po. In kind it is ADME, organism-based. Particulars: in vivo, read-out: beta t1/2 (converted). On the set-up: dose 10 mg/kg, route oral. The method, boiled down: as §2
Series [16] can be described thus: Volume of distribution in Sprague-Dawley rat at 3 mg/kg, iv and at 10 mg/kg, po. Particulars: in vivo. In kind it is ADME, organism-based. The essentials: as §2
Series [17] deals with Rattus norvegicus. Put plainly: Ex vivo receptor occupancy of mGluR1 in po dosed fasted Sprague-Dawley rat assessed as ratio of drug level in cerebellum to frontal cortex after 20 mins. It counts as functional. The method, boiled down:
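Fasted Sprague Dawley rats dosed orally (0.3–60 mg/kg; vehicle 1% methyl cellulose), then 1 h later given a 30 µg/kg IV bolus of a competing mGluR1 antagonist tracer. Killed 20 min later; cerebellum and frontal cortex levels measured by mass spectrometry. Occupancy by ratio method (cerebellum normalized to cortex), n = 4 per dose (n = 3 at 10 mg/kg).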

A short description of series [18]: Ratio of drug level in brain to plasma in Sprague-Dawley rat. It counts as ADME. Particulars: read-out: BPR. The essentials:
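Rats dosed as in the plasma PK study; brain concentration profiles measured alongside plasma and the brain/plasma ratio taken.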

A short description of series [19]: Cmax in Sprague-Dawley rat at 10 mg/kg, po. On the set-up: dose 10 mg/kg, route oral. It counts as ADME, organism-based. As to conditions: in vivo. The essentials: as §2
A short description of series [20]: Tmax in Sprague-Dawley rat at 10 mg/kg, po. It counts as ADME, organism-based. On the set-up: dose 10 mg/kg, route oral. As to conditions: in vivo. The essentials:
as §2

Sequence of Metabotropic glutamate receptor 1 (Homo sapiens, UniProt Q13255) (Q13255 whole entry): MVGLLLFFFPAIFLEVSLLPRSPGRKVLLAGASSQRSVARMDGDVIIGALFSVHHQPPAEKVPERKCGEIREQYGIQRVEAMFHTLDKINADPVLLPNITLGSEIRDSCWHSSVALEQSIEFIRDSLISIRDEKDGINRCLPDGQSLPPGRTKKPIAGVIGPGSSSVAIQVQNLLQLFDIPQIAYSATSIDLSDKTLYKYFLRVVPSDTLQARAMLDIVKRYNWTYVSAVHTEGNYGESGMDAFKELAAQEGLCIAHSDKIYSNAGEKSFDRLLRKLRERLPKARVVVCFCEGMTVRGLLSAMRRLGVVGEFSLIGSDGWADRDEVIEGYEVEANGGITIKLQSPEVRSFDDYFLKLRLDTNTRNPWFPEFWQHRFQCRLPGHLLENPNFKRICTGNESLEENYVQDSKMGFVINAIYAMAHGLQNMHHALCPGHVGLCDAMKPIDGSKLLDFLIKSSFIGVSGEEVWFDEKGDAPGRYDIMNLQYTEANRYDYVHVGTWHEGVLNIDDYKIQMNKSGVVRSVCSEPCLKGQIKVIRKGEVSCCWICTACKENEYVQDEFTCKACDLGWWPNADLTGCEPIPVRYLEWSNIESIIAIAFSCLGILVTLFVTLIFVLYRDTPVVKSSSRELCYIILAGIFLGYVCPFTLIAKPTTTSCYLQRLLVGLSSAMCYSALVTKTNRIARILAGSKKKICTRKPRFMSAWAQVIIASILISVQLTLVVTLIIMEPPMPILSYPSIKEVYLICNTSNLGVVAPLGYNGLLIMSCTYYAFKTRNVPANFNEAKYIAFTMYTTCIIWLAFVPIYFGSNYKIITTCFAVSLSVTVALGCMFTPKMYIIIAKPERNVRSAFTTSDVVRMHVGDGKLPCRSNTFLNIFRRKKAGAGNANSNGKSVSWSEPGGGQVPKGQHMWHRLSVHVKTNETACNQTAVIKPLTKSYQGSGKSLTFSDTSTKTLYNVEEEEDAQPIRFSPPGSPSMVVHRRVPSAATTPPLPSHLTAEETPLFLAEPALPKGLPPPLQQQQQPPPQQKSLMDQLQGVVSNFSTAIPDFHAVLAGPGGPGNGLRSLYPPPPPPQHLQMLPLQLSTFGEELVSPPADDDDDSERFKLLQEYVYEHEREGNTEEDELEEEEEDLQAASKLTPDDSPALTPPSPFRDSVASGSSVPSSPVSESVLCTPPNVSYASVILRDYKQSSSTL
Sequence of Metabotropic glutamate receptor 5 (P41594 whole entry): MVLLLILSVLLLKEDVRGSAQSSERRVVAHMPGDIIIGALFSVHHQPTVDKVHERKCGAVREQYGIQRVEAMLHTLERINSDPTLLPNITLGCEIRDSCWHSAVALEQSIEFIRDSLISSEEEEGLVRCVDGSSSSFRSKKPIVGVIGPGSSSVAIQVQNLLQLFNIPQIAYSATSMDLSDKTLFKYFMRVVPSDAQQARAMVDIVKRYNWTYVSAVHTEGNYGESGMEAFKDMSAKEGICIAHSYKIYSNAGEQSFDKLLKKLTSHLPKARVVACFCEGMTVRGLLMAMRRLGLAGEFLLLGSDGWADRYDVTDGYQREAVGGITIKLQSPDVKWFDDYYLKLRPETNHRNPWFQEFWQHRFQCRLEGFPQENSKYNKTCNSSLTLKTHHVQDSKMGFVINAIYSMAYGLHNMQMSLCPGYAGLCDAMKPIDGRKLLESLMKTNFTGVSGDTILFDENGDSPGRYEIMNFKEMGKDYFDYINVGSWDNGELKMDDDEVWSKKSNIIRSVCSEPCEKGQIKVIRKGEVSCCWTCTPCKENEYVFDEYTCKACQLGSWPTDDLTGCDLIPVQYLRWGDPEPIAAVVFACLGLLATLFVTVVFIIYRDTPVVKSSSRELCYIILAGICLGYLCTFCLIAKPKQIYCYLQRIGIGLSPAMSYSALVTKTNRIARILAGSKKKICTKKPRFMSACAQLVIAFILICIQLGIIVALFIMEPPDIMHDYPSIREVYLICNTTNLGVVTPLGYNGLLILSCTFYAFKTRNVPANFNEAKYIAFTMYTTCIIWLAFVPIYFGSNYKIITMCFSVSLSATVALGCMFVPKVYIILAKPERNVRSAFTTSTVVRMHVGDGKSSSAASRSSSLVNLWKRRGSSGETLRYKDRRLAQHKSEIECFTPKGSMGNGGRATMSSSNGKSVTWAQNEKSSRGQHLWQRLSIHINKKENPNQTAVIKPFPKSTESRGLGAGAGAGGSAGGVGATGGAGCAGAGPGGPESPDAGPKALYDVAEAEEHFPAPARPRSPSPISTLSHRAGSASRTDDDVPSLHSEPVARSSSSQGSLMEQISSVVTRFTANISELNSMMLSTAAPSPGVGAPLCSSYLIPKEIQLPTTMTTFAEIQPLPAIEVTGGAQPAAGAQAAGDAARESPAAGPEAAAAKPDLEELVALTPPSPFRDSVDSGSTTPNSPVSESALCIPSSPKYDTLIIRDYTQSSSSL

By IC50 is commonly meant the point on the concentration scale where inhibition reaches its midpoint. Turning to `CCOc1ccc(-c2nsc(NC(=O)[C@@H]3C[C@H]3C)c2C)cc1`, the figures for the half-inhibitory concentration (IC50) in series [1] and in series [2] were 0.092 µM and 0.019 µM, respectively.

For `COc1ccc(-c2nsc(NC(=O)[C@@H]3C[C@H]3C)c2C)cc1` [listing 1 of 2 here], the outcome in series [3], in [4], in series [6] and in series [8] was inactive. The result with Rattus norvegicus [5] was Active. For the same compound, the Activity entry in the series with Rattus norvegicus [7] is “Dose-dependent effect”.

In the case of `Cc1c(-c2ccc(Cl)cc2)nsc1NC(=O)[C@@H]1C[C@H]1C`, the half-inhibitory concentration (IC50) turned out to be 0.009 µM in [1] and 1.22 µM in series [2].

As to `Cc1c(-c2ccc(C(C)(F)F)cc2)nsc1NC(=O)[C@@H]1C[C@H]1C`, the IC50 is 0.067 µM in series [1] and more than 12.5 µM in series [2].

Turning to `Cc1c(-c2ccc(Br)cc2)nsc1NC(=O)[C@@H]1C[C@H]1C`, the results for the half-maximal inhibitory concentration (IC50) in series [1] and in [2] were 0.007 µM and 0.73 µM, respectively.

Turning to `Cc1c(-c2ccc(F)cc2)nsc1NC(=O)[C@@H]1C[C@H]1C`, the IC50 is 0.1 µM in [1] and more than 12.5 µM in series [2].

For `Cc1c(-c2ccc(Cl)c(Cl)c2)nsc1NC(=O)[C@@H]1C[C@H]1C`, the concentration for half-maximal inhibition (IC50) in series [1] was found to be 0.039 µM; in [2], 6.65 µM.

Regarding `Cc1c(-c2ccccc2)nsc1NC(=O)[C@@H]1C[C@H]1C`, the results for the IC50 in [1] and in series [2] were 0.065 µM and more than 12.5 µM, respectively.

Regarding `COc1ccc(-c2nsc(NC(=O)[C@@H]3C[C@H]3C)c2C)cc1F`, the IC50 in [1] is 0.007 µM; in [2], 0.159 µM.

As a reminder, the AUC(0-t) is exposure summed from dosing to a finite time, without extrapolation to infinity. Read a high AUC(0-t) as high exposure. Broadly, the bioavailability is the share of a dose that reaches the circulation, judged against a reference dose that is usually intravenous. A word on the ED50: it is the dose that gives a 50% effect, or the effect in half of the subjects. The Cmax is the maximum level reached in the sampled fluid or tissue. By Tmax is commonly meant the time at which the peak concentration occurs. As for `COc1ccc(-c2nsc(NC(=O)[C@@H]3C[C@H]3C)c2C)cc1` [listing 2 of 2 here], the figures for the IC50 in series [1], in series [11] and in series [2] were 0.009 µM, 0.0009 µM and 0.158 µM, respectively. The clearance in [9] worked out at 2.15 L/h/kg. Further, the exposure AUC(0-t) at 24 h in series [10] came out at 3.24 µg·h/mL. Moreover, in series [12], the bioavailability was found to be 55.5%. In addition, the half-life is 0.41 h in series [13] and 1.24 h in series [15]. In the series on Rattus norvegicus [14], the Activity entry is “Non-toxic”. In series [16], this compound gave a Vd of 1.27 L/kg. Further, the ED50 in the series with Rattus norvegicus [17] was 3.7 mg/kg; with Rattus norvegicus [7] it was 7 mg/kg. In series [18], the Kp worked out at 0.2. The compound also returned a Cmax in series [19] of 1.05 µg/mL. In addition, in [20], the Tmax was found to be 1 h.

In the case of `COc1ccc(-c2nsc(NC(=O)[C@H]3C[C@@H]3C)c2C)cc1`, in [1], the IC50 turned out to be 0.11 µM.

As to `Cc1c(-c2ccc(O)cc2)nsc1NC(=O)[C@@H]1C[C@H]1C`, the half-inhibitory concentration (IC50) in series [1] was 0.138 µM; in series [2], more than 12.5 µM.

As to `COc1ccc(-c2nsc(NC(=O)[C@@H]3C[C@H]3C)c2C)cc1` (racemic), in [1], the half-maximal inhibitory concentration (IC50) amounted to 0.032 µM.
